In ChEMBL document CHEMBL2176992, “Synthesis and structure-activity relationship of (E)-phenoxyacrylic amide derivatives as hypoxia-inducible factor (HIF) 1α inhibitors” (J Med Chem, 2012):
≈ marks a conversion by molar mass, not a printed value. Calls of active or inactive are those of the source. No cut-off for these calls is given here.

How the values were obtained:
HCT-116 [1] = assay: Cytotoxicity against human HCT116 cells assessed as cell viability after 48 hrs by SRB assay; assay type: cell-based; settings: hct-116, 48 h
Summary of the method: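 Cell viability of HCT116 by sulforhodamine B assay under the hypoxic reporter-assay conditions; mean of three experiments.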

[2] = biological target: T1, Hypoxia-inducible factor 1-alpha (Homo sapiens, UniProt Q16665); assay: Inhibition of HIF1alpha in human HCT116 cells under hypoxic condition after 16 hrs by dual luciferase reporter gene assay; assay type: cell-based; settings: hct-116
Summary of the method: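 HRE-luciferase reporter in HCT116 cells under hypoxia (1% O2, 94% N2, 5% CO2); luciferase read-out. IC50 from the mean of three experiments; LW6 positive control.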
Target sequence in this assay (Q16665 whole entry): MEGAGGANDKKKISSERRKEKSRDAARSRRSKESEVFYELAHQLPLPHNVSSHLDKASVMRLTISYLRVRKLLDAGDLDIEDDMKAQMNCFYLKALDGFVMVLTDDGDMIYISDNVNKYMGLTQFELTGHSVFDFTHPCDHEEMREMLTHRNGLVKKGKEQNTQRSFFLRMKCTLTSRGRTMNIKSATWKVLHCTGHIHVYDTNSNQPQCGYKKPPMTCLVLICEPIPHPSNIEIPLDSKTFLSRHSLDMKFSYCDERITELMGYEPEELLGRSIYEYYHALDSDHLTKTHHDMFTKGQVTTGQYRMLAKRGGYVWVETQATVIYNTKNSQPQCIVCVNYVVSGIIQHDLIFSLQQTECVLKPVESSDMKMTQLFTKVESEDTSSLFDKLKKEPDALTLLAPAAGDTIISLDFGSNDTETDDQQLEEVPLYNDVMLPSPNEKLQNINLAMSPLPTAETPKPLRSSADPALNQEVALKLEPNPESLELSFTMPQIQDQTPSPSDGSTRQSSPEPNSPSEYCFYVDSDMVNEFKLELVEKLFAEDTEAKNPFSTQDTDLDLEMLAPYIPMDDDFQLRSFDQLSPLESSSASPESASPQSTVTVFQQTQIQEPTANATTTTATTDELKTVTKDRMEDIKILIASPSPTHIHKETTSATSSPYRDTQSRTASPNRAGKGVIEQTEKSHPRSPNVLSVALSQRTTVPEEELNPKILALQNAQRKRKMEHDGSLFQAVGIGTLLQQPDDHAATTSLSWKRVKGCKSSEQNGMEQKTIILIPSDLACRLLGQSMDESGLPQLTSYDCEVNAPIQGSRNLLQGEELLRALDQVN

[3] = biological target: T1, Hypoxia-inducible factor 1-alpha; assay: Inhibition of HIF1alpha in human HCT116 cells under hypoxic condition at 0.4 uM after 12 hrs by dual luciferase reporter gene assay in absence of dipyridol; assay type: cell-based; settings: HCT-116
Summary of the method: (§1)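 Cells cotransfected with pGL3-HRE-luciferase and pRL-SV40, incubated 24 h, then 4 h hypoxia. Then treated with compound (17-AAG 0.4 μM; test 5 μM) with or without 200 μM dipyridol for 12 h under hypoxia. Firefly luciferase normalised to Renilla.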
Target sequence in this assay (Q16665 whole entry, looked up): as the sequence (Q16665 whole entry) above

[4] = biological target: T1, Hypoxia-inducible factor 1-alpha; assay: Inhibition of HIF1alpha in human HCT116 cells under hypoxic condition at 0.4 uM after 12 hrs by dual luciferase reporter gene assay in presence of dipyridol; assay type: cell-based; settings: HCT-116; summary of the method: as §1
Target sequence in this assay (Q16665 whole entry, looked up): as the sequence (Q16665 whole entry) above

[5] = Kinetic solubility of the compound in water at pH 7.4 by nephlometry; assay type: physicochemical; settings: read-out: Kinetic_solubility
Summary of the method: (§2)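 Kinetic aqueous solubility determined by nephelometry at pH 2, 7.4 and 9; values are the mean of three experiments.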

[6] = Kinetic solubility of the compound in water at pH 9 by nephlometry; assay type: physicochemical; settings: read-out: Kinetic_solubility; summary of the method: as §2
[7] = Kinetic solubility of the compound in water at pH 2 by nephlometry; assay type: physicochemical; settings: read-out: Kinetic_solubility; summary of the method: as §2
HCT-116 [8] = assay: Antimigratory activity against human HCT116 cells assessed as inhibition of cell migration after 24 hrs by wound healing assay; assay type: functional, cell-based
Summary of the method: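 Scratch-wound migration of HCT116 cells formed with culture inserts; cells treated with compound or SU11248 and wound closure observed over 24 h.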

HUVEC [9] = assay: Cytotoxicity against HUVECs assessed as growth inhibition at 0.5 to 2 uM after 48 hrs by SRB assay; assay type: cell-based; settings: human
Summary of the method: (§3)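 HUVEC growth inhibition measured by sulforhodamine B assay, run in parallel with the Matrigel tube-formation incubation (compound or SU11248).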

HUVEC [10] = assay: Antiangiogenic activity in HUVECs under hypoxic condition assessed as inhibition of tube formation at 2 uM after 18 hrs; assay type: functional, cell-based; settings: Homo sapiens
Summary of the method: (§4)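 HUVECs seeded on wells coated with ice-cold Matrigel, incubated with compound under 1% O2 for 18 h. Tubule branches photographed; SU11248 as VEGFR-inhibitor positive control.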

[11] = biological target: T1, Hypoxia-inducible factor 1-alpha; assay: Inhibition of HIF1alpha in human HCT116 cells under hypoxic condition assessed as decrease in MMP9 mRNA expression by RT-PCR analysis; assay type: cell-based; settings: HCT-116
Summary of the method: (§5)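 HCT116 cells were treated under hypoxia (1% O2, 94% N2, 5% CO2), and the 2 μM test level was named. mRNA of HIF-1α and its targets (VEGF, EPO, MMP-9) was measured by RT-PCR.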
Target sequence in this assay (Q16665 whole entry, looked up): as the sequence (Q16665 whole entry) above

[12] = biological target: T1, Hypoxia-inducible factor 1-alpha; assay: Inhibition of HIF1alpha in human HCT116 cells under hypoxic condition assessed as decrease in EPO mRNA expression by RT-PCR analysis; assay type: cell-based; settings: HCT-116; summary of the method: as §5
Target sequence in this assay (Q16665 whole entry, looked up): as the sequence (Q16665 whole entry) above

[13] = biological target: T1, Hypoxia-inducible factor 1-alpha; assay: Inhibition of HIF1alpha in human HCT116 cells under hypoxic condition assessed as decrease in VEGF mRNA expression by RT-PCR analysis; assay type: cell-based; settings: HCT-116; summary of the method: as §5
Target sequence in this assay (Q16665 whole entry, looked up): as the sequence (Q16665 whole entry) above

[14] = biological target: T1, Hypoxia-inducible factor 1-alpha; assay: Inhibition of HIF1alpha in human HCT116 cells under normoxic condition assessed as increase in VHL expression at 2 to 5 uM by dual luciferase reporter gene assay; assay type: cell-based; settings: HCT-116
Target sequence in this assay (Q16665 whole entry, looked up): as the sequence (Q16665 whole entry) above

[15] = biological target: T1, Hypoxia-inducible factor 1-alpha; assay: Inhibition of HIF1alpha in human HCT116 cells under hypoxic condition assessed as increase in VHL expression at 2 to 5 uM by dual luciferase reporter gene assay; assay type: cell-based; settings: HCT-116
Summary of the method: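 HCT116 cells were exposed to 0, 2 or 5 μM compound under hypoxia (1% O2, 94% N2, 5% CO2). They were lysed in RIPA buffer, and total lysates were examined for VHL expression.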

[16] = biological target: T1, Hypoxia-inducible factor 1-alpha; assay: Inhibition of HIF1alpha in human HCT116 cells under hypoxic condition at 5 uM after 12 hrs by dual luciferase reporter gene assay in absence of dipyridol; assay type: cell-based; settings: HCT-116
Summary of the method: (§6)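 HCT116 cells were cotransfected with pGL3-HRE-luciferase and pRL-SV40 and incubated 24 h. They were then held under hypoxia 4 h and treated with 5 μM compound for 12 h under hypoxia, with 200 μM dipyridol added where stated. Firefly luciferase was read against Renilla.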

[17] = biological target: T1, Hypoxia-inducible factor 1-alpha; assay: Inhibition of HIF1alpha in human HCT116 cells under hypoxic condition at 5 uM after 12 hrs by dual luciferase reporter gene assay in presence of dipyridol; assay type: cell-based; settings: HCT-116; summary of the method: as §6
PC-3 = assay: Inhibition of HIF1alpha expression in human PC3 cells under hypoxic condition assessed as decrease in protein accumulation by Western blot analysis; assay type: functional, cell-based
Summary of the method: (§7)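 Cells held under hypoxia (1% O2, 94% N2, 5% CO2) with compound at various concentrations; HIF-1α protein in lysates detected by Western blot. LW6 as control; HIF-1β also probed.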

HeLa = assay: Inhibition of HIF1alpha expression in human HeLa cells under hypoxic condition assessed as decrease in protein accumulation by Western blot analysis; assay type: functional, cell-based; summary of the method: as §7
A549 = assay: Inhibition of HIF1alpha expression in human A549 cells under hypoxic condition assessed as decrease in protein accumulation by Western blot analysis; assay type: functional, cell-based; summary of the method: as §7
LoVo = assay: Inhibition of HIF1alpha expression in human LoVo cells under hypoxic condition assessed as decrease in protein accumulation by Western blot analysis; assay type: functional, cell-based; summary of the method: as §7
HCT-116 [18] = assay: Inhibition of HIF1beta expression in human HCT116 cells under hypoxic condition assessed as protein accumulation at 0.05 to 30 uM by Western blot analysis; assay type: functional, cell-based
Summary of the method: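 HCT116 cells under hypoxia treated with compound at various concentrations; HIF-1β protein level in lysates assessed by Western blot alongside HIF-1α.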

HCT-116 [19] = assay: Inhibition of HIF1alpha expression in human HCT116 cells under hypoxic condition assessed as decrease in protein accumulation by Western blot analysis; assay type: functional, cell-based; summary of the method: as §7
HUVEC [20] = assay: Cytotoxicity against HUVECs assessed as growth inhibition at 1 to 5 uM after 48 hrs by SRB assay; assay type: cell-based; settings: human; summary of the method: as §3
HUVEC [21] = assay: Antiangiogenic activity in HUVECs under hypoxic condition assessed as inhibition of tube formation at 2 to 5 uM after 18 hrs; assay type: functional, cell-based; settings: Homo sapiens; summary of the method: as §4
HCT-116 [22] = assay: Downregulation of HIF1alpha mRNA expression in human HCT116 cells under hypoxic condition at 2 to 10 uM by RT-PCR analysis; assay type: functional, cell-based
Summary of the method: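 mRNA of HIF-1α and target genes measured by RT-PCR in compound-treated cells.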

IC50 [2] [µM]	Compound	Activity (HCT-116 [1]) [µM]	further results
1.35	O=C(/C=C/Oc1ccc(C23CC4CC(CC(C4)C2)C3)cc1)Nc1cccc(C(=O)OCCN2CCCC2)c1	> 20	–
1.84	COCCOC(=O)c1cccc(NC(=O)/C=C/Oc2ccc(C34CC5CC(CC(C5)C3)C4)cc2)c1	> 20	–
1.07	O=C(/C=C/Oc1ccc(C23CC4CC(CC(C4)C2)C3)cc1)Nc1cccc(C(=O)NCCN2CCOCC2)c1	> 20	–
> 20	NC(=O)c1cccc(NC(=O)/C=C/Oc2ccc(C34CC5CC(CC(C5)C3)C4)cc2)c1	> 20	–
> 20	O=C(/C=C/Oc1ccc(C23CC4CC(CC(C4)C2)C3)cc1)Nc1cccc(C(=O)O)c1	> 20	–
0.12	O=C(/C=C/Oc1ccc(C23CC4CC(CC(C4)C2)C3)cc1)Nc1cccc(C(=O)OCCN2CCOCC2)c1	> 20	inhibition [11]: Dose-dependent effect; inhibition [12]: Dose-dependent effect; inhibition [13]: Dose-dependent effect; inhibition [14]: Active; inhibition [15]: Active; inhibition [16]: Active; inhibition [17]: inactive; inhibition (PC-3): Dose-dependent effect; inhibition (HeLa): Dose-dependent effect; inhibition (A549): Dose-dependent effect; inhibition (LoVo): Dose-dependent effect; inhibition (HCT-116 [18]): inactive; inhibition (HCT-116 [19]): Dose-dependent effect; solubility kinetic [5]: 113 µM (≈ 60 µg/mL); solubility kinetic [6]: 61.3 µM (≈ 32.5 µg/mL); solubility kinetic [7]: 45.1 µM (≈ 23.9 µg/mL); inhibition (HCT-116 [8]): Active; Activity (HUVEC [20]): Non-toxic; inhibition (HUVEC [21]): Active; Activity (HCT-116 [22]): inactive
2.62	CN(C)CCOC(=O)c1cccc(NC(=O)/C=C/Oc2ccc(C34CC5CC(CC(C5)C3)C4)cc2)c1	> 20	–
0.82	CCOC(=O)c1cccc(NC(=O)/C=C/Oc2ccc(C34CC5CC(CC(C5)C3)C4)cc2)c1	> 20	–

Continued, molecule first:

Compound	IC50 [2] [µM]	Activity (HCT-116 [1]) [µM]	further results
COC(=O)c1cccc(NC(=O)/C=C/Oc2ccc(C34CC5CC(CC(C5)C3)C4)cc2C)c1	4.12	> 20	–
O=C(/C=C/Oc1ccc(C23CC4CC(CC(C4)C2)C3)cc1)Nc1cccc(C(=O)NCc2ccco2)c1	> 20	> 20	–
O=C(/C=C/Oc1ccc(C23CC4CC(CC(C4)C2)C3)cc1)Nc1cccc(C(=O)NCCc2ccncc2)c1	1.34	> 20	–
C=CCNC1=C2C[C@@H](C)C[C@H](OC)[C@H](O)[C@@H](C)/C=C(\C)[C@H](OC(N)=O)[C@@H](OC)/C=C\C=C(/C)C(=O)NC(=CC1=O)C2=O	–	–	inhibition [3]: Active; inhibition [4]: Active
COC(=O)c1cccc(NC(=O)/C=C/Oc2ccc(C34CC5CC(CC(C5)C3)C4)cc2)c1	–	> 20	solubility kinetic [5]: 6.56 µM (≈ 2.83 µg/mL); solubility kinetic [6]: 12.2 µM (≈ 5.27 µg/mL); solubility kinetic [7]: 4.25 µM (≈ 1.83 µg/mL)
COC(=O)c1cc(NC(=O)/C=C/Oc2ccc(C34CC5CC(CC(C5)C3)C4)cc2)ccc1O	> 20	> 20	–
CCN(CC)CCNC(=O)c1c(C)[nH]c(/C=C2\C(=O)Nc3ccc(F)cc32)c1C [SUNITINIB]	–	–	inhibition (HCT-116 [8]): Active; Activity (HUVEC [9]): Non-toxic; inhibition (HUVEC [10]): Active
COC(=O)c1ccc(O)c(NC(=O)COc2ccc(C34CC5CC(CC(C5)C3)C4)cc2)c1	2.44	> 20	solubility kinetic [5]: 6.85 µM (≈ 2.98 µg/mL); solubility kinetic [6]: 44.9 µM (≈ 19.6 µg/mL); solubility kinetic [7]: 68.2 µM (≈ 29.7 µg/mL)
COC(=O)c1cccc(NC(=O)CCCOc2ccc(C34CC5CC(CC(C5)C3)C4)cc2)c1	15.8	> 20	–
COC(=O)c1cccc(NC(=O)/C=C/Oc2ccc(C(C)(C)CC(C)(C)C)cc2)c1	1.04	> 20	–
COC(=O)c1ccc(NC(=O)/C=C/Oc2ccc(C34CC5CC(CC(C5)C3)C4)cc2)cc1	2.17	> 20	–
COC(=O)c1cccc(NC(=O)CCOc2ccc(C34CC5CC(CC(C5)C3)C4)cc2)c1	2.54	> 20	–
NS(=O)(=O)c1cccc(NC(=O)/C=C/Oc2ccc(C34CC5CC(CC(C5)C3)C4)cc2)c1	2.38	> 20	–
COC(=O)c1cccc(NC(=O)COc2ccc(C34CC5CC(CC(C5)C3)C4)cc2)c1	5.03	> 20	–
CC(C)NC(=O)c1cccc(NC(=O)/C=C/Oc2ccc(C34CC5CC(CC(C5)C3)C4)cc2)c1	> 20	> 20	–
O=C(/C=C/Oc1ccc(C23CC4CC(CC(C4)C2)C3)cc1)Nc1cccc(C(=O)NCCCn2ccnc2)c1	1.85	> 20	–
COC(=O)c1cccc(NC(=O)/C=C/Oc2ccc(C(C)(C)C)cc2)c1	6.03	> 20	–
CS(=O)(=O)c1cccc(NC(=O)/C=C/Oc2ccc(C34CC5CC(CC(C5)C3)C4)cc2)c1	1.18	> 20	–
